This passage reports inhibition and IC50 results from ChEMBL document CHEMBL1125680, “Quinazolinone cholecystokinin-B receptor ligands” (J Med Chem, 1991).

SMILES strings stand for the structures.

The first assay concerns the target T1, Cholecystokinin receptor type A (Rattus norvegicus) (UniProt P30551).
T1 sequence (whole entry): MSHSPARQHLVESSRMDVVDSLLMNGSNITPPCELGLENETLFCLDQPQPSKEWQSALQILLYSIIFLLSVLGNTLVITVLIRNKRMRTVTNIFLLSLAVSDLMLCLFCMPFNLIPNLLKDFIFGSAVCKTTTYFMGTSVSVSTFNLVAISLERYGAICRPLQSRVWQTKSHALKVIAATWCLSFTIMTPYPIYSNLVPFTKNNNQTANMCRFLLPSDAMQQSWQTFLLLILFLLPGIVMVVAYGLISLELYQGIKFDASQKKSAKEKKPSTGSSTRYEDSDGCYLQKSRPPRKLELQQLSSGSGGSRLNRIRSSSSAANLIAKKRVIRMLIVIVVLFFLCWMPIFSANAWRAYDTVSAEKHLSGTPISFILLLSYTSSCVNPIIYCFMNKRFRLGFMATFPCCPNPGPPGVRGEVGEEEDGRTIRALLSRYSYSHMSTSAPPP
Put plainly: Inhibition of [3H]-labeled L-364,718 binding to Cholecystokinin type A receptor in rat pancreas. The following applies: concentration not given here.
With `O=c1c2ccccc2nc(CCc2c[nH]c3ccccc23)n1-c1cccc(C(F)(F)F)c1`, the inhibition stood at 6%.
On the same count and under the same terms, as for `CC(C)Oc1cccc(-n2c(CCc3c[nH]c4ccc(Br)cc34)nc3ccccc3c2=O)c1`, the figure is -6%; as for `COc1cccc(-n2c(CCc3c[nH]c4ccc(Br)cc34)nc3ccccc3c2=O)c1`, 5%; as for `CCc1cccc(-n2c(CCc3c[nH]c4ccc(Br)cc34)nc3ccccc3c2=O)c1`, -5%.

In a further assay the target is T2, Gastrin/cholecystokinin type B receptor (Mus musculus) (UniProt P56481).
T2 sequence (whole entry): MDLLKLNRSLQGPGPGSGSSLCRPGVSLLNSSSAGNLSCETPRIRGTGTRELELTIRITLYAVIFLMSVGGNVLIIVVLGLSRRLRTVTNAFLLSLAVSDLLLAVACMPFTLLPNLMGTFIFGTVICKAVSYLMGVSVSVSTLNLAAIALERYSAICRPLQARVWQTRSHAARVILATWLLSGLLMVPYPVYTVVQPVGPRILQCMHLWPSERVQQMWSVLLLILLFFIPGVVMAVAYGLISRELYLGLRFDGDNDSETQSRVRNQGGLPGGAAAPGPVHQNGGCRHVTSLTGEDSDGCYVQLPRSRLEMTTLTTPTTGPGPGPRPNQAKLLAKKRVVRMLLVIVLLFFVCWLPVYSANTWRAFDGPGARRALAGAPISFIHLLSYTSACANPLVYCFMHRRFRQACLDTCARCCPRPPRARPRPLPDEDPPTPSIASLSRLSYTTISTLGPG
The assay can be described thus: Inhibition of [125I]-labeled CCK-8 sulfate binding to cholecystokinin type B receptor in mouse brain membranes. It counts as cell membranes. The following applies: Membrane, concentration not given here. An outline of the steps: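 Mouse brain membranes as the CCK-B receptor source, with 125I-labelled CCK-8 sulfate as the radioligand, following the Chang and Lotti method.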
Consider `O=c1c2ccccc2nc(CCc2c[nH]c3ccccc23)n1-c1ccccc1C(F)(F)F`, for which the inhibition came to 35%.
Consider `O=c1c2ccccc2nc(CCc2c[nH]c3ccccc23)n1-c1ccccc1Cl`, for which the inhibition was 44%.
With `COc1ccccc1-n1c(CCc2c[nH]c3ccccc23)nc2ccccc2c1=O`, the inhibition stood at 74%.
For the compound `O=c1c2ccccc2nc(CCc2c[nH]c3ccccc23)n1-c1ccccc1F`, the inhibition is 75%.

A further assay concerns the target T3, Gastrin/cholecystokinin type B receptor (Mus musculus, UniProt P56481).
T3 sequence (P56481 whole entry): T2 sequence (whole entry)
Put plainly: Inhibition of [125I]CCK-8 sulfate binding to cholecystokinin type B receptor in mouse brain membranes. Type of assay: cell membranes.
Conditions: not given
For the compound `O=c1c2ccccc2nc(CCc2c[nH]c3ccc(Br)cc23)n1-c1cccc(OC2CCCC2)c1`, the 50% inhibitory concentration (IC50) stood at 67 nM.
Still for that read-out and setting: as for `O=c1c2ccccc2nc(CCc2c[nH]c3ccccc23)n1-c1cccc(C(F)(F)F)c1`, the figure is 480 nM.
For the compound `CCCOc1cccc(-n2c(CCc3c[nH]c4ccc(Br)cc34)nc3ccccc3c2=O)c1`, the IC50 was 58 nM.
